Source: ChEMBL document CHEMBL3352666, “Human Toll-like receptor 8-selective agonistic activities in 1-alkyl-1H-benzimidazol-2-amines” (J Med Chem, 2014)
Active and inactive are the calls of the source. The rule behind the calls is not given here.

Experiments:
[1] = target: T1, Toll-like receptor 8 (Homo sapiens) (UniProt Q9NR97); assay: Induction of TLR8-mediated IFN-gamma in human PBMC after 12 hrs by immunoassay
T1 sequence (whole entry): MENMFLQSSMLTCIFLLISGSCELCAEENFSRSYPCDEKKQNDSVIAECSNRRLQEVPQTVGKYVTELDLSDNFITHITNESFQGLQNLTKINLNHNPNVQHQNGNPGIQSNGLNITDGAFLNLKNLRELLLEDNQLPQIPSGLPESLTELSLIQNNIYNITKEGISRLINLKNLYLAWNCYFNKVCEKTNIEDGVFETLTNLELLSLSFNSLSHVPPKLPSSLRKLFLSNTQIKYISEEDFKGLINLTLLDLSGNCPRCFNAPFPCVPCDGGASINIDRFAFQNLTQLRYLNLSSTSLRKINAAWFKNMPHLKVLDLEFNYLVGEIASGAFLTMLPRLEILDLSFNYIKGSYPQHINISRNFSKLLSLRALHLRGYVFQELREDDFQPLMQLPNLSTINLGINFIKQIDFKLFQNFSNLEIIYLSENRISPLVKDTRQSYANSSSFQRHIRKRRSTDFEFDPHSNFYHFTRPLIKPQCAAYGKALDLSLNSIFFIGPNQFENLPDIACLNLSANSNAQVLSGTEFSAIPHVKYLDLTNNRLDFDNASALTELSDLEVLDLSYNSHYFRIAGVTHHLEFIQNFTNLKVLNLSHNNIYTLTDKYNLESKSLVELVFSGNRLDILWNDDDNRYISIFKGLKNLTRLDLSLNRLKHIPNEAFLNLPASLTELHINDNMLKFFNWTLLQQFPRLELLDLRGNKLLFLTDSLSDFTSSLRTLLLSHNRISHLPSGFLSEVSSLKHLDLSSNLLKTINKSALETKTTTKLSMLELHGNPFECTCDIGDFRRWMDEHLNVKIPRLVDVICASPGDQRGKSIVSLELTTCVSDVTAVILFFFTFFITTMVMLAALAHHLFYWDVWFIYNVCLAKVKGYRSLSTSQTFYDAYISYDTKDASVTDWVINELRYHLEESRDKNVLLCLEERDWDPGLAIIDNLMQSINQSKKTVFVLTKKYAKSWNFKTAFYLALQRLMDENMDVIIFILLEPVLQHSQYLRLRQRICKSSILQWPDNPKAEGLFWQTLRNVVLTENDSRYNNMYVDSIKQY
Method in brief: (§1)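 Fresh PBMCs were isolated from venous blood on Ficoll-Hypaque gradients and plated at 10^5 cells in 100 µL per well. They were stimulated 12 h with graded compound concentrations. Centrifuged supernatants were assayed in duplicate by multiplexed analyte-specific cytokine bead array.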

[2] = target: T1, Toll-like receptor 8 (Homo sapiens); assay: Induction of TLR8-mediated IL-12p40 in human PBMC after 12 hrs by immunoassay; method in brief: as §1
[3] = Upregulation of CD69 expression in human NK cells at 0.1 to 10 ug/ml measured after overnight incubation by flow cytometry; format: functional, cell-based
Method in brief: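 Heparin-anticoagulated whole blood from healthy volunteers was stimulated with graded concentrations at 37 °C overnight. It was then stained 30 min at 37 °C in the dark with CD3-PE, CD56-APC and CD69-PE-Cy7, followed by one-step erythrocyte lysis and fixation. NK cells were gated as CD3-CD56+ from 100,000 events. Values are means of duplicates from a representative experiment.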

[4] = target: T2, Nucleotide-binding oligomerization domain-containing protein 1 (Homo sapiens, UniProt Q9Y239); assay: Antagonist activity at human NOD1 stably expressed in HEK293 cells co-expressing secreted alkaline phosphatase assessed as NF-kappaB induction by liquid handler-assisted reporter gene assay; format: cell-based
T2 sequence (Q9Y239 whole entry): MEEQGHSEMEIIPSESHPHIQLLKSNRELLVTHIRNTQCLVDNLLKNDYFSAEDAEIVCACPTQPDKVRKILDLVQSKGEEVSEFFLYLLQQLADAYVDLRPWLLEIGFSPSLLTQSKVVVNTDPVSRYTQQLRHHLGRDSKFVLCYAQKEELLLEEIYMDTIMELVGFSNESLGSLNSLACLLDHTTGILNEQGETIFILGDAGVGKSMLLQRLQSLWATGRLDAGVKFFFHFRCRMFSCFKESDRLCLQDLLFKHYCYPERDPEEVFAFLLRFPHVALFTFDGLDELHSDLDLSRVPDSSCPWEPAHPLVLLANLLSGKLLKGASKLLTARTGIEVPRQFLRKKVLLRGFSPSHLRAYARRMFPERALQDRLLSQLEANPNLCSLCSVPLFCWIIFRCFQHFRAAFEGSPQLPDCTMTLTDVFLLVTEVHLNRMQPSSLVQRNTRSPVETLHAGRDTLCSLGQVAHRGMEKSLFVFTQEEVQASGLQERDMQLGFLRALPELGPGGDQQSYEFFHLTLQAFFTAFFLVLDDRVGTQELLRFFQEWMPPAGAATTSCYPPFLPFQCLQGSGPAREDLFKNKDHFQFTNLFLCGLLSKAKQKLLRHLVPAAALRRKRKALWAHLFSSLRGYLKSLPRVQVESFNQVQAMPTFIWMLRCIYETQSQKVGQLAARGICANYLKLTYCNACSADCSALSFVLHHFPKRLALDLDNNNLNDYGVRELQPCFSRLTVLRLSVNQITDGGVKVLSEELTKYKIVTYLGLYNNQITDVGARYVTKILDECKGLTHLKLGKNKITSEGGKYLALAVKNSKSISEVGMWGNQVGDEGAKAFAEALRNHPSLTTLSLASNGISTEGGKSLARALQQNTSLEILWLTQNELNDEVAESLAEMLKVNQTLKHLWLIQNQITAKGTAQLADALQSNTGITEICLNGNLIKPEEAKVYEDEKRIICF

Compound | IC50 [4] | also measured
CCCCCn1c(N)nc2c(C)cccc21 | – | Activity [1]: Active; Activity [2]: Active; Activity [3]: inactive
CCCCCn1c(N)nc2c(Cc3ccccc3)cccc21 | > 10 µM | –
CCCCCn1c(NC(C)=O)nc2ccccc21 | > 10 µM | –
CCCCCn1c(N)nc2ccc3ccccc3c21 | > 10 µM | –
CCCCCn1c(N)nc2cc3ccccc3cc21 | > 10 µM | –
CCCCCn1c(N)nc2c(-c3ccccc3)cccc21 | > 10 µM | –
CCCCCn1c(N)nc2c(OCc3ccccc3)cccc21 | > 10 µM | –
